# From PubChem BioAssay
# Shown are actives, neighbours in structure and some others; about 9.8% of the full set was active somewhere.
# PMI activator: increases human mannose-6-phosphate isomerase activity; P34949; purified human PMI, coupled resazurin fluorescence, 20 min; stronger effect = higher value; 1 = vehicle control, 0 substrate-free wells; activation factor at 20 µM; hit rate 0.005% among 190,000; AID 1214;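 active = activation factor of 2 or more at 20 µM, relative to plate controls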
# Target sequence (P34949 whole entry, looked up): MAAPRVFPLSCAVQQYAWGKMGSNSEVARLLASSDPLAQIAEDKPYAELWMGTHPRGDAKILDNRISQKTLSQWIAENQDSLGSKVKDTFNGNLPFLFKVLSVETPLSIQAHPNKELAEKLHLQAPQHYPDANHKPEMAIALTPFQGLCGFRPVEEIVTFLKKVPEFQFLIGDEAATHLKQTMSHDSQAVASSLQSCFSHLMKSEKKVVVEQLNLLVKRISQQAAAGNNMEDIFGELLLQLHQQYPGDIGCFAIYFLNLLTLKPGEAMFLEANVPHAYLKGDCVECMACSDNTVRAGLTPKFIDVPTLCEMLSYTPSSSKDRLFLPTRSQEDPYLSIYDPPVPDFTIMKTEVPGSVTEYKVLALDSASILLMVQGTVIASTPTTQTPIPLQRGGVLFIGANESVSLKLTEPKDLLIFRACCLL
# Rad51 HR inh: Rad51 (human) homologous recombination inhibition | Q06609 | inhibition, % at 10 µM | hRad51 DNA strand exchange, fluorescence dequenching | hit rate 0.085% among 200,000 | AID 1385;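 active = inhibition above 40% at the single screening dose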;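 also: 0% = DMSO control wells and 100% = blanks with heterologous ssDNA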
#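 material = hRad51 filaments on single-stranded DNA | reagent = Donor/quencher-labelled 47-bp dsDNA substrate | compound = 10 µM final, single point | schedule = strand-exchange reaction 15 min at room temperature | measured by = fluorescein emission 520 nm, excitation 485 nm | read-out basis = % inhibition versus plate control and blank means | benchmarks = plate controls and plate blanks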
# PMI act hi M6P: increases human PMI activity with near-saturating mannose 6-phosphate; activation factor at 20 µM; hit rate 0.34% among 190,000; coupled PMI enzyme assay, resazurin fluorescence, 20 min; stronger effect = higher value; 1 = untreated enzyme, 0 = substrate-free blank; P34949;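 active = activation factor of 2 or more at 20 µM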
#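 Test system: human PMI in coupled enzyme assay; Input: PMI at 15 ng/mL final; Medium: HEPES buffer, pH 7.4; Schedule: 20 min incubation at room temperature; Technique: resorufin fluorescence at Ex 544/Em 590 nm; Compound: 20 µM single dose; Probe or stimulus: Near-saturating mannose-6-phosphate, 1.0 mM.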
# WT yeast gro inh: growth inhibition of WT yeast, mitochondrial fusion screen | inhibition, % at 10 µM | hit rate 2.1% among 190,000 | mitochondrial fusion phenotypic screen, WT strain; in the data active = inhibition above about 58%; tested in S. cerevisiae
# L major viab: reduces viability of Leishmania major promastigotes; resazurin fluorescence viability; inhibition, % at 10 µM; hit rate 9% among 200,000; AID 1063; in the data active = inhibition above about 50%;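 also: promastigotes grown with compound for 44 hours at 28 °C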
# m-calpain inh: inhibitors of pig calpain II; purified calpain II, fluorogenic peptide substrate, 30 min; inhibition, % at 16 µM; hit rate 0.37% among 220,000;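 active = inhibition above about 50%, limit read from the data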
# An asterisk follows results filed as active; · = no result shown.
SMILES,PMI activator,Rad51 HR inh,PMI act hi M6P,WT yeast gro inh,L major viab,m-calpain inh
CCCCCCCc1ccc(-c2ccc(O)cc2)nc1,0.9,-3.2,1,73.5*,-1.1,11.3
O=C(CSc1nnc2ccccn12)Nc1ccc(S(=O)(=O)N2CCOCC2)cc1,1.1,6.6,1.1,-10.1,-3.6,-4.0
CCOC(=O)N/N=C(C)/C=C/c1ccco1,1,-6.7,0.9,-10.4,84.2*,-0.9
O=C(c1cccc(Oc2ccccc2)c1)N1CCN(c2ccccn2)CC1,1,-2.2,1,8.3,-8.6,0.5
Oc1ccc(/C(Cc2ccc3ccccc3n2)=N\Nc2ccccc2)c(O)c1,1.7,·,2.3*,26.2,22.5,-16.5
Cc1ccc(Nc2nnc(SCC(=O)NC(Cc3c[nH]c4ccccc34)C(=O)O)s2)cc1 (centres undefined),1.5,-6.2,1.4,-6.6,0.3,-45.1
Cc1ccc(OCC(=O)Nc2ccc3c(c2)OCO3)c([N+](=O)[O-])n1,1.1,-2.0,1,-0.2,54.7*,-4.3
COC(=O)C1=C(C(=O)OC)[N+]2=C3N(C(=O)NC2(C)C)[C@H](CO)C[C@@]32c3ccccc3N(Cc3ccccc3)[C@@H]12,·,2.8,·,·,·,·
CCOc1ccc(S(=O)(=O)N2CCCC2)cc1,1,3.2,1,-0.3,-3.2,-14.0
CCOC(=O)CNC(=S)N(Cc1ccccc1)Cc1ccccc1F,1,-20.3,1,5.7,20.1,20.8
Cc1cc2cc(CN(Cc3cccs3)C(=S)NCC3CCCO3)c(=O)[nH]c2cc1C (centres undefined),0.8,6.5,0.9,7.8,96.4*,-3.2
Cc1ccc(OCCN2CCN(CC(O)Cn3c4ccccc4c4ccccc43)CC2)cc1 (centres undefined),0.7,-5.0,0.8,85.7,77.1*,22.7
C=CCc1ccc(OCCCOc2ccc(C(=O)O)cc2)c(OC)c1,1.2,1.7,1.2,-10.8,4.7,3.0
CN(C(=O)Nc1cnccc1C(F)(F)F)C1CCCCC1,·,-12.2,·,·,·,-13.9
Cc1ccc(S(=O)(=O)/N=C(\N)Nc2nc(C)c3ccccc3n2)cc1,0.9,-1.5,0.9,3.6,2.1,4.9
Cc1cc(C(=O)COC(=O)c2ccc[nH]c2=O)c(C)n1C1CC1,1.1,·,1,-1.2,-5.2,-9.3
CC(C(=O)Nc1cccc(S(=O)(=O)N2CCOCC2)c1)N1CCN(C/C=C/c2ccccc2)CC1 (centres undefined),1,-2.2,1,-10.8,5.0,-11.4
CCOC(=O)N1CCN(CCC(=O)Nc2cccc(Br)c2)CC1,1,2.8,1.1,-6.0,88.7*,-1.7
O=[N+]([O-])c1nn(-c2ccc3c(c2)OCCO3)n(O)c1=NC1CCN(Cc2ccccc2)CC1,1,-4.2,1,-3.9,76.3*,8.8
O=C(CCN1CCCCC1)c1ccc2c(c1)OCO2,0.7,-8.9,0.7,19.9,26.5,-17.9
CNC(=S)NC1CC2CCCC(C1)N2Cc1ccco1 (centres undefined),0.9,2.2,0.9,15.0,8.0,-33.1
O=C(COc1ccc(Cl)cc1)Nc1nnc(-c2ccco2)o1,1.2,2.8,1.1,5.7,-6.0,6.8
COCCCNC(=S)NC1CC2CCCC(C1)N2Cc1ccco1 (centres undefined),0.9,-1.6,0.9,99.1*,-0.3,20.2
CCCCCC1CCC(c2n[nH]c(=S)n2C)CC1 (centres undefined),1,6.2,1.1,65.1*,9.8,28.1
Cc1cc(NC(=O)CCC(=O)N(c2ccccc2)C(C(=O)NC2CCCC2)c2cccs2)no1 (centres undefined),1,-5.8,1,2.2,7.6,-27.6
SMILES,PMI activator,Rad51 HR inh,PMI act hi M6P,WT yeast gro inh,L major viab,m-calpain inh
Cc1ccc(S(=O)(=O)c2c(N)n(Cc3ccco3)c3nc4ccccc4nc23)cc1C,1.1,-22.8,1.3,12.5,90.6*,-430.5
CCOC(=O)c1c[nH][nH]c1=O,·,3.3,·,·,·,2.1
CC(/C=C/c1cccc([N+](=O)[O-])c1)=N/NC(=O)c1cccnc1,1,-0.1,1,-8.5,95.8*,-2.2
Cc1ccc(-c2cc(C(=O)N3CCN(c4ncccn4)CC3)c3cc(Br)ccc3n2)o1,1.3,-20.3,1.9,-7.1,43.1,-285.0
O=C(/C=C\c1cccs1)c1c(O)ccc2ccc(=O)oc12,1.1,·,1,12.4,30.1,-55.9
N#CC1CC(c2ccccc2)=NN1c1ccccc1[N+](=O)[O-] (centres undefined),1,-1.8,1,12.5,27.5,-4.1
